Screening data (PubChem BioAssay)
IMP-1 inh-1 – blocks Pseudomonas aeruginosa IMP-1 metallo-beta-lactamase | inhibition, % at 5.6 µM | hit rate 0.45% among 290,000 | purified IMP-1, nitrocefin hydrolysis, epi-absorbance fluorescence | AID 1556;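 active = inhibition above the mean plus 3 SD of all compounds in the same screening run, cut at about 4.5% in these data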;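 note: 0% = IMP-1 with DMSO and 100% = DMSO wells lacking enzyme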
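Material – recombinant IMP-1 enzyme, purified · Amount – IMP-1 0.2 nM before substrate addition · Medium – HEPES buffer pH 7.1 with ZnSO4 and Brij 35 · Timing – 25 °C, 15 min preincubation, 25 min reaction · Measured by – plate fluorescence quenching by hydrolysis product, ex 480/em 530 nm · Read-out – percent enzyme inhibition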
PKA-R2B act – activates the human PKA-R2B holoenzyme complex; P22694+P31323; PKA-R2B holoenzyme dissociation, Cy5-IP20 fluorescence polarization; R2B truncated from residue 108, S112A mutant; 0% DMSO only, 100% 113 µM cGMP; activation, % at 11.4 µM; hit rate 0.079% among 340,000; AID 504700;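 active = activation above a cutoff set at the mean over all compounds plus 3 SD, cut at about 18% in these data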;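 note: higher means more holoenzyme dissociation and a rise in polarization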
Target sequence (P31323 whole entry, looked up, other chains not shown, the tested form may be a part): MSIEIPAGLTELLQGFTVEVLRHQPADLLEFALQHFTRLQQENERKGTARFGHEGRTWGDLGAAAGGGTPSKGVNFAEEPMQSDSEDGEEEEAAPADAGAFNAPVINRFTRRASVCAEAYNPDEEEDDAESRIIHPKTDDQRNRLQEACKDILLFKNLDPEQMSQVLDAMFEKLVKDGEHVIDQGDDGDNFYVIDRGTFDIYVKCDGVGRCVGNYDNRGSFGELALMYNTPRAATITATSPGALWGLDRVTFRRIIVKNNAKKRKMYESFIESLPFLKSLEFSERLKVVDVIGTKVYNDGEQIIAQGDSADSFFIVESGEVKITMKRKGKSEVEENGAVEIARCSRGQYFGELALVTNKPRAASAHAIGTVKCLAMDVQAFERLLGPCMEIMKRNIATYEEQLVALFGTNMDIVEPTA
PKA-R1A act – activates the PKA-R1A holoenzyme complex. P00514+P68181. PKA-R1A dissociation, Cy5-IP20 fluorescence polarization; scaled: DMSO 0%, 113 µM cGMP 100%. activation, % at 11.4 µM. hit rate 0.083% among 340,000. AID 504707;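 active = percent activation above the mean of all tested compounds plus 3 SD, cut at about 19% in these data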;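 note: higher means more PKAc released from R1A so a rise in polarization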
MsrA act – activates bovine MsrA enzyme. activation, % at 10.6 µM. AID 602163. purified bovine MsrA, absorbance read-out. hit rate 0.3% among 360,000; in the data active = activation above about 7.5%;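 note: 0% = vehicle and 100% = reference activator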
MsrA inh – inhibits bovine methionine sulfoxide reductase A; hit rate 0.75% among 360,000; inhibition, % at 15.5 µM; purified bovine MsrA, absorbance read-out; in the data active = inhibition above about 4.5%;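 note: 0% = vehicle wells with enzyme and 100% = reference inhibitor wells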
VIM-2 inhibitor – blocks Pseudomonas aeruginosa VIM-2 metallo-beta-lactamase | inhibition, % at 5.6 µM | AID 1527 | hit rate 0.89% among 290,000 | purified VIM-2, nitrocefin hydrolysis, epi-absorbance fluorescence;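 active = inhibition above the mean of all tested compounds plus 3 SD, cutoff set per screening run, cut at about 7.5% in these data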;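 note: red hydrolysis product quenches plate fluorescence so inhibitors raise well fluorescence; 0% = enzyme with DMSO and 100% = DMSO without enzyme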
IMP-1 inh-2 – selectivity counter-screen for VIM-2 inhibitors: IMP-1 metallo-beta-lactamase inhibitors; shares compounds with VIM-2 inhibitor; purified IMP-1, nitrocefin hydrolysis, epi-absorbance fluorescence; inhibition, % at 5.6 µM; 1,300 tested, under 10 active; AID 1856; call rule not given here;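 note: 0% = enzyme with vehicle and 100% = vehicle without enzyme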
VIM-2 FRET ctr – inhibits VIM-2 in FRET assay to exclude epi-absorbance artifacts. inhibition, % at 5.6 µM. hit rate 23% among 1,300. shares compounds with VIM-2 inhibitor. purified VIM-2, CCF2 FRET substrate hydrolysis. AID 1857;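 active = inhibition above the mean of all tested compounds plus 3 SD, cut at about 19% in these data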;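 note: 0% = VIM-2 plus DMSO and 100% = no enzyme wells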
TEM-1 counter – blocks E. coli TEM-1 beta-lactamase in VIM-2 selectivity screen. hit rate 3% among 1,300. Purified TEM-1, nitrocefin hydrolysis, epi-absorbance fluorescence. shares compounds with VIM-2 inhibitor. AID 1866. inhibition, % at 5.6 µM;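 active = inhibition above that campaign's mean inhibition plus 3 SD, cut at about 0.46% in these data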;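 note: 0% = TEM-1 with DMSO and 100% = TEM-1 with 100 µM potassium clavulanate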
Target sequence (P62593 whole entry, looked up): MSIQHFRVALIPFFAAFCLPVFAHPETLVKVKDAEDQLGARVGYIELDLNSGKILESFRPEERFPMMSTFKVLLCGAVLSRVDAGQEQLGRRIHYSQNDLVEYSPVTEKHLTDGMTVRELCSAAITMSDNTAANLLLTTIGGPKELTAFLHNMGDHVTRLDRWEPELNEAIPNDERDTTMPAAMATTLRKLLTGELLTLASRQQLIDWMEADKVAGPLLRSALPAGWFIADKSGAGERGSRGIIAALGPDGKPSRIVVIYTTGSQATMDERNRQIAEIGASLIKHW
VIM-2 confirm 2 – confirmation of P. aeruginosa VIM-2 metallo-beta-lactamase inhibitors; shares compounds with VIM-2 inhibitor; purified VIM-2, nitrocefin hydrolysis, epi-absorbance; inhibition, % at 5.6 µM; hit rate 96% among 1,300; AID 2187;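 active = inhibition of the VIM-2 beta-lactamase enzyme above about 11% from the earlier first-round screen, limit read from the data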;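 note: 0% = VIM-2 with DMSO and 100% = buffer wells without enzyme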
An asterisk follows results filed as active; . = not tested or not shown. Shown are actives, neighbours in structure and some others; about 2.1% of the full set was active somewhere.

SMILES | IMP-1 inh-1 | PKA-R2B act | PKA-R1A act | MsrA act | MsrA inh | VIM-2 inhibitor | IMP-1 inh-2 | VIM-2 FRET ctr | TEM-1 counter | VIM-2 confirm 2
CN(C)S(=O)(=O)c1cccc(NC(=O)C2CCN(S(=O)(=O)c3cccs3)CC2)c1 | . | -7 | 0 | -10 | 0 | . | . | . | . | .
C=CCn1c(C2CC2)n[nH]c1=S | -2 | -11 | -13 | -6 | 0 | 15* | -3 | 37* | -7 | 23*
CCCCn1nnnc1C(c1cc2ccccc2o1)N1CCN(C/C=C/c2ccccc2)CC1 (stereo unspecified) | . | . | . | 1 | 0 | . | . | . | . | .
COc1ccc(S(=O)(=O)Nc2cccc3ccc(O)cc23)cc1 | . | -4 | 6 | -9 | -1 | . | . | . | . | .
O=C(CCCN1C(=O)c2cccc3cccc(c23)C1=O)NC1CCS(=O)(=O)C1 (stereo unspecified) | -3 | -6 | -4 | -6 | 3 | 15* | -2 | -2 | 0 | 22*
CCN(CC)CCNC(=O)c1ccc(Cl)c(S(=O)(=O)Nc2ccccc2OC)c1 | 5.4* | -3 | 3 | -2 | -1 | -1 | . | . | . | .
CS(=O)(=O)c1ccc(Cl)c(NC(=O)CSC(=S)N2CCCC2)c1 | -1 | 8 | -9 | -7 | 1 | 1 | . | . | . | .
c1ccc(CC[C@@H]2CC[C@@H](CCc3ccccc3)N2)cc1 | . | -3 | -11 | -1 | 0 | . | . | . | . | .
Cc1cc(NCCCn2ccnc2)n2nc(-c3ccc(Cl)cc3)cc2n1 | -2 | 13 | 2 | -1 | 0 | 38* | -3 | -23 | -5 | 47*
O=C1CN(S(=O)(=O)c2ccc(F)cc2)CCN1 | . | 6 | -12 | -4 | 0 | . | . | . | . | .
Cc1cc(Br)cn2c(Cc3cccc(Cl)c3)c(C3CCCCC3)nc12 | . | . | . | . | 0 | . | . | . | . | .
Cn1c2ccccc2c2nnc(SCCN3CCOCC3)nc21 | -2 | -2 | 2 | -1 | 1 | 17* | -3 | 0 | -9 | 23*
COc1ccccc1C(=O)NCCC(=O)N1CC(C)OC(C)C1 (stereo unspecified) | . | -11 | 10 | -2 | 0 | . | . | . | . | .
CSC1=C(C#N)C(=O)NC(c2ccccc2O)S1 (stereo unspecified) | -1 | -4 | -8 | -7 | 2 | 3 | . | . | . | .
CNC(=O)c1c(NC(=O)c2ccc(S(=O)(=O)N3CCCCC3C)cc2)sc2c1CCN(C)C2 (stereo unspecified) | 3 | -4 | -4 | 5 | 1 | 22* | -3 | 2 | -6 | 30*
COc1ccc([C@H]2CC(=O)C=C(c3ccc(CNC(=O)OC(C)(C)C)cc3)C2)cc1 | . | -10 | -14 | -4 | 1 | . | . | . | . | .
CCOC(=O)c1c(C)[nH]c(C)c1C(=O)COC(=O)c1cccnc1SC | . | -2 | -10 | -6 | -1 | . | . | . | . | .
C=CCN(CC=C)Cc1c(O)ccc2c1oc(=O)c1ccccc12 | -2 | -19 | -1 | -8 | 3 | 17* | -3 | -21 | -5 | 44*
CC(C(=O)O)c1cccc(C(=O)c2ccccc2)c1 (stereo unspecified) | -5 | -8 | -12 | -4 | -1 | 18* | -2 | 52* | -6 | 34*
Cc1cc(C)c2c(c1)c1nnc(SCCN3CCCCC3)nc1n2C | 1 | -14 | -16 | -7 | -1 | 23* | -3 | 1 | -6 | 33*
COc1ccc(CCn2c(SCCN3CCCCC3)nc3ccccc3c2=O)cc1OC | -3 | -12 | 5 | -2 | -1 | 75* | -2 | 0 | -5 | 84*
C[C@@H]1CN([C@@H](C)CO)C(=O)CCCn2cc(nn2)CO[C@H]1CN(C)C(=O)Nc1ccccc1 | . | . | . | . | -1 | . | . | . | . | .
CCc1cc(C(=O)OC)c(NC(=O)CC2Nc3cc(C)c(C)cc3NC2=O)s1 (stereo unspecified) | -2 | -2 | -1 | 1 | -1 | -1 | . | . | . | .
CCCCN(C(=O)c1nn(C)c(=O)c2ccccc12)c1c(N)n(CC(C)C)c(=O)[nH]c1=O | . | 4 | -2 | -1 | -1 | . | . | . | . | .
Cc1cccn2c(=O)c3cc(C(=O)NCc4ccco4)c(=N)n(C(C)C)c3nc12 | -6 | 8 | -2 | -7 | 1 | 13* | -4 | -30 | -5 | 27*
SMILES | IMP-1 inh-1 | PKA-R2B act | PKA-R1A act | MsrA act | MsrA inh | VIM-2 inhibitor | IMP-1 inh-2 | VIM-2 FRET ctr | TEM-1 counter | VIM-2 confirm 2
CSc1nc(SCC(=O)O)c2c3c(sc2n1)COC(C)(C)C3 | -4 | -5 | -6 | -4 | 0 | 17* | -3 | 43* | -6 | 25*
O=C1c2ccccc2-c2onc3c(N4CCN(CCO)CC4)cc(N4CCN(C(=O)c5ccco5)CC4)c1c23 | 1 | -12 | -9 | -3 | 3 | 14* | -2 | -10 | -11 | 18*
CCCn1c(SCC(=O)N2CCN(CC)CC2)nc2c1c(=O)n(C)c(=O)n2C | -1 | 5 | -1 | -2 | 0 | 52* | -4 | 1 | -6 | 61*
CN1CCC(N2CCN(C3CN(Cc4cn(Cc5cccc(C(F)(F)F)c5)nn4)S(=O)(=O)C3)CC2)CC1 (stereo unspecified) | . | . | . | -10 | 0 | . | . | . | . | .
CCCC(=O)Nc1ccc(NC(=O)C2CC2)cn1 | -4 | -5 | -2 | -1 | 1 | 0 | . | . | . | .
COc1ccc(CCNC(=O)C2CCN(S(=O)(=O)c3ccc(OC)c(OC)c3)CC2)cc1OC | 0 | -2 | 1 | -2 | -1 | 0 | . | . | . | .
O=c1[nH]c(SCc2n[nH]c(=S)n2-c2ccccc2)nc2sc3c(c12)CCC3 | -2 | 9 | -7 | -3 | 0 | 21* | -3 | 45* | -9 | 29*
Cc1ccccc1C(C)(O)c1cnc(C)n1Cc1ccccc1 (stereo unspecified) | . | 4 | -4 | -3 | 2 | . | . | . | . | .
CCOC(=O)N1CCN(c2cc(NCCC(=O)O)c3c4c(onc24)-c2ccccc2C3=O)CC1 | -1 | -20 | -16 | -4 | . | 2 | . | . | . | .
CCC(=O)Nc1ccc2c(c1)OC[C@@H](C)N(Cc1cccc(F)c1)C[C@@H](C)[C@@H](OC)CN(C)C2=O | . | . | . | . | 0 | . | . | . | . | .
O=C(CC(CC(=O)c1ccccc1)c1ccccn1)c1ccccc1 | . | -11 | 16 | -12 | 0 | . | . | . | . | .
CCN(CC)S(=O)(=O)c1ccc(N2CCN(C)CC2)c(NC(=O)CN2C(=O)NC3(CCCCC3)C2=O)c1 | . | 2 | 6 | -14 | -2 | . | . | . | . | .
Cc1cc(=O)n2c3ccccc3n(CC(O)CN3CCN(Cc4ccccc4)CC3)c2c1C#N (stereo unspecified) | -3 | 2 | 0 | -4 | 0 | 14* | -3 | 2 | -13 | 33*
CCCCc1n[nH]c(=S)n1Cc1ccc(C)cc1 | -1 | 9 | -4 | -10 | 0 | 23* | -2 | 37* | -3 | 26*
